Converted amounts (≈) assume the structure as drawn. The source made the active and inactive calls. No cut-off for these calls is given here.
Tests used:
Rattus norvegicus [1] = assay: Antiinflammatory activity against carrageenan-induced foot edema in rat administered via gastric gavage; assay type: functional; details: po
In short: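 Rats, six per dose level, received drug as an aqueous suspension by gastric gavage before carrageenan-induced foot edema was measured. The highest dose given was 400 mg/kg.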

Rattus norvegicus [2] = assay: Toxicity in po dosed rat assessed as intestinal perforating ulcer; assay type: organism-based; details: in vivo
Rattus norvegicus [3] = assay: Analgesic activity in po dosed rat assessed as inhibition of yeast-induced inflammatory pain; assay type: functional
Rattus norvegicus [4] = assay: Antipyretic activity in po dosed rat; assay type: functional
[5] = target: Cyclooxygenase (Homo sapiens) (UniProt P35354+P23219)
Rattus norvegicus [6] = assay: Analgesic activity in po dosed rat assessed as inhibition of adjuvant-induced arthritis pain; assay type: functional
Canis familiaris = assay: Analgesic activity in po dosed dog knee joint pain model; assay type: functional; details: Canis lupus familiaris
Rattus norvegicus [7] = assay: Toxicity in po dosed rat assessed as gastric hemorrhage; assay type: organism-based, Stomach; details: in vivo
Rattus norvegicus [8] = assay: Toxicity in rat assessed as intestinal perforating ulcer at 1024 mg/kg, po; assay type: organism-based; parameters: dose 1024 mg/kg, route oral; details: in vivo
Rattus norvegicus [9] = assay: Antiinflammatory activity against carrageenan-induced foot edema in rat at 400 mg/kg administered via gastric gavage; assay type: functional, organism-based; parameters: dose 400 mg/kg
In short: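 Carrageenan-induced foot edema in rats. Drugs were given as an aqueous suspension by gastric gavage to six rats at each dose level.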

[10] = Drug excretion in human urine after 96 hrs; assay type: ADME, tissue-based; details: read-out: Drug excretion
[11] = Plasma concentration in human at 250 mg, po after 2 hrs
[12] = Plasma concentration in human at 500 mg, po after 2 hrs
Rattus norvegicus [13] = assay: Toxicity in rat assessed as gastric hemorrhage at 256 mg/kg, po; assay type: organism-based, Stomach; parameters: dose 256 mg/kg, route oral; details: in vivo

O=C(O)c1cc(-c2cccc(F)c2)ccc1O
ED50 (Rattus norvegicus [1]): 40 mg/kg

CC1=C(CC(=O)O)c2cc(F)ccc2/C1=C\c1ccc([S+](C)[O-])cc1 (centres undefined) [SULINDAC]
ED50 (Rattus norvegicus [2]): 69 mg/kg | ED50 (Rattus norvegicus [3]): 1.7 mg/kg | ED50 (Rattus norvegicus [4]): 2.9 mg/kg | ED50 [5]: inactive | ED50 (Rattus norvegicus [6]): 0.55 mg/kg | ED50 (Canis familiaris): 45 mg/kg | ED50 (Rattus norvegicus [7]): 27 mg/kg

O=C(O)c1ccc(-c2ccc(F)cc2)cc1O
ED50 (Rattus norvegicus [1]): 400 mg/kg

CC(=O)Oc1ccccc1C(=O)O [ASPIRIN]
ED50 (Rattus norvegicus [3]): 87 mg/kg | ED50 (Rattus norvegicus [4]): 40 mg/kg | ED50 (Rattus norvegicus [1]): 89 mg/kg | ED50 [5]: 13 µg/mL (≈ 72.2 µM) | ED50 (Rattus norvegicus [6]): 78 mg/kg | ED50 (Canis familiaris): 68 mg/kg | ED50 (Rattus norvegicus [7]): 81 mg/kg | Activity (Rattus norvegicus [8]): Non-toxic

O=C(O)c1cc(-c2ccccc2F)ccc1O
ED50 (Rattus norvegicus [1]): 20 mg/kg

O=C(O)c1cc(F)ccc1O
ED50 (Rattus norvegicus [1]): 120 mg/kg

COc1cc(-c2ccc(O)c(C(=O)O)c2)ccc1F
Activity (Rattus norvegicus [9]): inactive

O=C(O)c1ccc(C(F)(F)F)cc1O
Activity (Rattus norvegicus [9]): inactive

CC(=O)Oc1ccc(-c2ccc(F)cc2F)cc1C(=O)O
ED50 (Rattus norvegicus [1]): 27 mg/kg

CCOC(=O)Oc1ccc(-c2ccc(F)cc2F)cc1C(=O)O
ED50 (Rattus norvegicus [1]): 30 mg/kg

CC(=O)Oc1ccc(-c2ccc(F)cc2)cc1C(=O)O [FLUFENISAL]
ED50 (Rattus norvegicus [2]): > 512 mg/kg | ED50 (Rattus norvegicus [3]): 35 mg/kg | ED50 (Rattus norvegicus [4]): 160 mg/kg | ED50 (Rattus norvegicus [1]): 24 mg/kg | ED50 [5]: 10 µg/mL (≈ 36.5 µM) | ED50 (Rattus norvegicus [6]): 40 mg/kg | ED50 (Rattus norvegicus [7]): > 512 mg/kg

CCCCOC(=O)Oc1ccc(-c2ccc(F)cc2)cc1C(=O)O
ED50 (Rattus norvegicus [1]): 25 mg/kg

Cc1cc(-c2ccc(O)c(C(=O)O)c2)ccc1F
Activity (Rattus norvegicus [9]): inactive

COc1ccc2c(c1)c(CC(=O)O)c(C)n2C(=O)c1ccc(Cl)cc1 [INDOMETHACIN]
ED50 (Rattus norvegicus [2]): 5.2 mg/kg | ED50 (Rattus norvegicus [3]): 2.2 mg/kg | ED50 (Rattus norvegicus [4]): 1.8 mg/kg | ED50 (Rattus norvegicus [6]): 0.27 mg/kg | ED50 (Canis familiaris): 1.7 mg/kg | ED50 (Rattus norvegicus [7]): 5.4 mg/kg

O=C(O)c1cc(-c2ccc(F)cc2F)ccc1O [DIFLUNISAL]
ED50 (Rattus norvegicus [2]): 520 mg/kg | ED50 (Rattus norvegicus [3]): 4.6 mg/kg | dose excreted at 96 h [10]: 95% | ED50 (Rattus norvegicus [4]): 27.8 mg/kg | ED50 (Rattus norvegicus [1]): 9.8 mg/kg | ED50 [5]: 0.6 µg/mL (≈ 2.4 µM) | ED50 (Rattus norvegicus [6]): 10.4 mg/kg | concentration at 2 h [11]: 30 µg/mL | ED50 (Canis familiaris): 24 mg/kg | concentration at 2 h [12]: 99 µg/mL | Activity (Rattus norvegicus [13]): Non-toxic

O=C(O)c1cccc(-c2ccccc2)c1O
ED50 (Rattus norvegicus [1]): 130 mg/kg

O=C(O)c1c(O)cccc1F
Activity (Rattus norvegicus [9]): inactive

CC(=O)Oc1cc(C(F)(F)F)ccc1C(=O)O [TRIFLUSAL]
ED50 (Rattus norvegicus [1]): 155 mg/kg

O=C(O)c1ccc(F)cc1O
ED50 (Rattus norvegicus [1]): 400 mg/kg

O=C(O)c1cc(-c2ccc(Cl)cc2)ccc1O
ED50 (Rattus norvegicus [1]): 24 mg/kg

O=C(O)c1cc(-c2ccc(C(F)(F)F)cc2)ccc1O
ED50 (Rattus norvegicus [1]): 50 mg/kg

O=C(O)c1cc(-c2ccccc2)cc(F)c1O
ED50 (Rattus norvegicus [1]): 110 mg/kg

Cc1cc(-c2ccccc2)cc(C(=O)O)c1O
ED50 (Rattus norvegicus [1]): 60 mg/kg

O=C(O)c1ccc(-c2ccccc2)cc1O
ED50 (Rattus norvegicus [1]): 150 mg/kg

CCCc1cc(-c2ccc(F)cc2)cc(C(=O)O)c1O
Activity (Rattus norvegicus [9]): inactive

O=C(O)c1cc(-c2ccccc2)ccc1O
ED50 (Rattus norvegicus [1]): 54 mg/kg

O=C(O)c1cc(-c2ccc(F)cc2)ccc1O
ED50 (Rattus norvegicus [1]): 14 mg/kg

Cc1cc(-c2ccc(F)cc2)cc(C(=O)O)c1O
ED50 (Rattus norvegicus [1]): 60 mg/kg

CC(=O)Oc1c(F)cccc1C(=O)O
ED50 (Rattus norvegicus [1]): 281 mg/kg

O=C(O)c1cccc(F)c1O
ED50 (Rattus norvegicus [1]): 90 mg/kg

Cc1cc(F)ccc1-c1ccc(O)c(C(=O)O)c1
ED50 (Rattus norvegicus [1]): 76 mg/kg

CC(=O)Oc1ccc(-c2ccccc2)cc1C(=O)O
ED50 (Rattus norvegicus [1]): 170 mg/kg

O=C(O)c1c(O)cccc1-c1ccccc1
Activity (Rattus norvegicus [9]): inactive

O=C(O)c1cc(C2CCCCC2)ccc1O
Activity (Rattus norvegicus [9]): inactive

O=C(O)c1cccc(-c2ccc(Cl)cc2)c1O
Activity (Rattus norvegicus [9]): inactive

O=C(O)c1ccccc1O [SALICYLIC ACID]
ED50 (Rattus norvegicus [1]): 77 mg/kg

O=C(O)c1cc(-c2c(F)c(F)c(F)c(F)c2F)ccc1O
ED50 (Rattus norvegicus [1]): 20 mg/kg

CCCCOC(=O)Oc1ccc(-c2ccc(F)cc2F)cc1C(=O)O
ED50 (Rattus norvegicus [1]): 12 mg/kg

O=C(O)c1cc(-c2ccccc2)c(Cl)cc1O
Activity (Rattus norvegicus [9]): inactive

CC(C)Cc1ccc(C(C)C(=O)O)cc1 (centres undefined) [IBUPROFEN]
ED50 (Rattus norvegicus [2]): < 256 mg/kg | ED50 (Rattus norvegicus [3]): 2.6 mg/kg | ED50 (Rattus norvegicus [4]): 5.9 mg/kg | ED50 (Rattus norvegicus [6]): 28 mg/kg | ED50 (Rattus norvegicus [7]): < 16 mg/kg

O=C(O)c1cc(-c2ccc(I)cc2)ccc1O
ED50 (Rattus norvegicus [1]): 120 mg/kg

Reference: ChEMBL document CHEMBL3244301, “Novel analgesic-antiinflammatory salicylates” (J Med Chem, 1978)
